From PubChem
A1 apoptosis 2: A1 inhibitors via caspase activation, primary screen, cell-based, luminescence, HTS, two replicates | MEF A1-2A-BIM cells, caspase-Glo luminescence, 3 h; percent of clofoctol response, DMSO zero | caspase activation, % (no concentration beside the values) | 24,000 tested, under 10 active | AID 2465, 2010; in the data active = caspase activation above about 5.9%; inconclusive = no clear call, values can overlap the other calls; inactive = below about 2.2%
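Test system – A1-2A-BIM-expressing MEF cells · Input – 2500 cells/well · Medium – RPMI-1640 growth medium with 10% FBS · Compound dosing – 50 nL pinned compound · Timing – 3 h compound exposure at 37 °C · Technique – Caspase-Glo luminescence (DEVD substrate) · Evaluation – Caspase-3/7 activity from luminescence increase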
T cruzi intra: inhibitors of intracellular Trypanosoma cruzi, primary screen, cell-based, plate reader, single point, set 2; intracellular Trypanosoma cruzi in host cells; activity score (inhibition), % at 5.01 µM; hit rate 4.9% among 22,000; in the data active = activity score above about 55%; inconclusive = no clear call, values can overlap the other calls;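 note: parasites and compound incubated about four days before reading; 0% = median of neutral control wells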
INS-1E rescue: protection of INS-1E cells from cytokine death, primary screen, ATP luminescence, single point | INS-1E cytokine-induced death, 48 h; normalised: neutral wells 0, positive control 100 | protection from cytokine-induced ATP loss, % at 10 µM | hit rate 0.1% among 20,000;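 active = mean replicate protection from cytokine-induced ATP loss at least 50% and at least 75% of replicates each reaching 50%; inconclusive = meets only one of the two criteria, mean or replicate share; inactive = fails both the mean and replicate share criteria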
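Assay system – rat INS-1E insulinoma cell line · Quantity – 8000 cells per well · Buffer or medium – RPMI without phenol red, 5% FBS · Schedule – 48 h co-treatment, 10 min post-lysis read · Technique – luminescent ATP assay (CellTiter-Glo)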
Starred values were filed as active, the others as inactive; ? = inconclusive; · = no result given. Shown is part of a subset that was picked to be rich in hits.

SMILES	A1 apoptosis 2	T cruzi intra	INS-1E rescue
C[C@H]1CN([C@@H](C)CO)C(=O)c2cccc(NC(=O)c3nc4ccccc4s3)c2O[C@@H]1CN(C)Cc1ccc(C(F)(F)F)cc1	·	64*	-19
C[C@H](CO)N1C[C@H](C)[C@@H](CN(C)CC2CCCCC2)Oc2c(NS(=O)(=O)c3cn(C)cn3)cccc2C1=O	·	-25	6
Cc1ccc(S(=O)(=O)Nc2ccc3c(c2)C(=O)N([C@@H](C)CO)C[C@H](C)[C@H](CN(C)Cc2ccc(C(=O)O)cc2)O3)cc1	·	-19	8
COc1ccc(S(=O)(=O)Nc2ccc3c(c2)CC(=O)N([C@@H](C)CO)C[C@H](C)[C@@H](CN(C)Cc2ccc(C(=O)Nc4ccccc4N)cc2)O3)cc1	0	58*	2
Cc1ccc(S(=O)(=O)Nc2ccc3c(c2)C(=O)N([C@H](C)CO)C[C@H](C)[C@H](CN(C)Cc2ccc(Cl)c(Cl)c2)OCCCC[C@H](C)O3)cc1	2	·	·
C[C@H]1CN([C@@H](C)CO)C(=O)Cc2cc(NS(=O)(=O)c3ccc(Cl)cc3)ccc2O[C@@H]1CN(C)Cc1ccc(-c2ccccc2)cc1	·	61*	3
C[C@H](CO)N1C[C@H](C)[C@@H](CN(C)Cc2ccc(-c3ccccc3)cc2)Oc2ccc(NC(=O)Nc3ccc(F)cc3)cc2C1=O	-1	10	-7
Cc1ccc(S(=O)(=O)Nc2cccc3c2O[C@@H](CN(C)Cc2ccc(Oc4ccccc4)cc2)[C@@H](C)CN([C@@H](C)CO)C3=O)cc1	0	36	-15
Cc1ccc(S(=O)(=O)Nc2ccc3c(c2)CC(=O)N([C@@H](C)CO)C[C@H](C)[C@@H](CN(C)Cc2ccc(C(F)(F)F)cc2)O3)cc1	·	62*	0
C[C@@H]1CN([C@H](C)CO)C(=O)c2cccc(NC(=O)Nc3ccc4c(c3)OCO4)c2O[C@@H]1CN(C)Cc1ccc(Cl)c(Cl)c1	·	-1	-21
C[C@H]1CCCCO[C@H](CN(C)C(=O)Nc2ccc(C(F)(F)F)cc2)[C@@H](C)CN([C@@H](C)CO)C(=O)c2cc(NC(=O)NC3CCCCC3)ccc2O1	2	·	·
C[C@H](CO)N1C[C@H](C)[C@H](CN(C)C(=O)Nc2ccc(F)cc2)Oc2ncc(C#Cc3ccc(C(F)(F)F)cc3)cc2C1=O	·	88*	·
Cc1ccc(S(=O)(=O)N(C)C[C@H]2OCCCC[C@@H](C)Oc3ccc(NS(=O)(=O)c4cccs4)cc3C(=O)N([C@@H](C)CO)C[C@H]2C)cc1	-1	·	·
C[C@@H]1CCCCO[C@@H](CN(C)Cc2ccc(C(F)(F)F)cc2)[C@@H](C)CN([C@H](C)CO)C(=O)c2cc(NS(=O)(=O)c3ccc(Cl)cc3)ccc2O1	·	63*	-24
O=C(CCCCCCC(=O)Nc1ccccc1O)N/N=C/c1ccc(OCc2ccccc2)cc1O	-2	78*	10
Cc1ccc(S(=O)(=O)Nc2ccc3c(c2)CC(=O)N([C@@H](C)CO)C[C@H](C)[C@H](CN(C)Cc2ccc(-c4ccccc4)cc2)O3)cc1	0	27	-32
C/C(=N\O)C(=O)NCCCCCNC(=O)OCc1ccccc1	0	·	·
CCCN(C)C[C@@H]1OCCCC[C@H](C)Oc2ccc(NC(=O)C3CCCCC3)cc2C(=O)N([C@H](C)CO)C[C@@H]1C	-1	·	·
C[C@H](CO)N1C[C@H](C)[C@H](CN(C)S(=O)(=O)c2ccc(Cl)cc2)OCCCC[C@H](C)Oc2ccc(NS(C)(=O)=O)cc2C1=O	0	·	·
Cc1ccc(S(=O)(=O)N(C)C[C@H]2Oc3ccc(NS(=O)(=O)c4cccs4)cc3CC(=O)N([C@@H](C)CO)C[C@@H]2C)cc1	·	-3	8
C[C@@H]1CN([C@H](C)CO)C(=O)Cc2cc(NS(=O)(=O)c3ccc(F)cc3)ccc2O[C@H]1CN(C)Cc1ccc(C(F)(F)F)cc1	1	48	-13
C[C@@H]1CN([C@H](C)CO)C(=O)c2cccc(NC(=O)c3ccc(-c4nccs4)cc3)c2O[C@@H]1CN(C)Cc1ccc(Oc2ccccc2)cc1	·	42	-52
C[C@H](CO)N1C[C@H](C)[C@H](CN(C)Cc2ccc(C(=O)Nc3ccccc3N)cc2)Oc2ccc(NC(=O)Nc3ccc4c(c3)OCO4)cc2C1=O	0	74*	-3
C[C@@H]1CN([C@@H](C)CO)C(=O)c2cccc(NC(=O)c3cnccn3)c2O[C@@H]1CN(C)Cc1ccc(C(F)(F)F)cc1	1	-12	-12
C[C@@H]1CCCCO[C@@H](CN(C)Cc2ccc(Cl)c(Cl)c2)[C@@H](C)CN([C@H](C)CO)C(=O)c2cc(NC(=O)Cc3ccccc3)ccc2O1	0	64*	-45
SMILES	A1 apoptosis 2	T cruzi intra	INS-1E rescue
C[C@@H]1CN([C@H](C)CO)C(=O)c2cccc(NC(=O)c3nc4ccccc4s3)c2O[C@H]1CN(C)Cc1ccc(-c2ccccc2)cc1	-2	47	-20
COc1ccc(S(=O)(=O)Nc2ccc3c(c2)C(=O)N([C@@H](C)CO)C[C@@H](C)[C@@H](CN(C)Cc2ccccc2)OCCCC[C@H](C)O3)cc1	0	·	·
COc1ccc(NC(=O)N(C)C[C@@H]2Oc3ccc(NC(=O)c4ccncc4)cc3C(=O)N([C@H](C)CO)C[C@H]2C)cc1	0	·	·
COC(=O)CCCCCCC(=O)N/N=C/c1ccc(C(F)(F)F)cc1	·	-13	14
C[C@H]1CN([C@@H](C)CO)C(=O)c2cc(NC(=O)c3ccncc3)ccc2O[C@@H]1CN(C)C(=O)Nc1cccc2ccccc12	0	-7	3
COc1ccc(NC(=O)Nc2cccc3c2O[C@H](CN(C)Cc2ccc(Cl)c(Cl)c2)[C@H](C)CN([C@H](C)CO)C3=O)cc1	·	16	-36
C[C@H]1CN([C@@H](C)CO)C(=O)Cc2cc(NS(=O)(=O)c3ccc(F)cc3)ccc2O[C@@H]1CN(C)Cc1ccc(Oc2ccccc2)cc1	2	66*	-19
COc1ccc(-c2cnc3c(c2)C(=O)N([C@H](C)CO)C[C@H](C)[C@H](CN(C)S(=O)(=O)c2cccc(OC)c2)O3)cc1	0	37	·
C[C@@H]1CN([C@@H](C)CO)C(=O)c2cccc(NC(=O)c3ccncc3)c2O[C@H]1CN(C)Cc1ccc(Oc2ccccc2)cc1	0	80*	-7
C[C@H](CO)N1C[C@H](C)[C@H](CN(C)S(=O)(=O)c2cccs2)Oc2c(NC(=O)c3cnccn3)cccc2C1=O	·	69*	0
C[C@H](CO)N1C[C@H](C)[C@H](CN(C)Cc2ccc(Oc3ccccc3)cc2)Oc2c(NC(=O)c3cnccn3)cccc2C1=O	-1	69*	-29
C[C@@H]1CN([C@H](C)CO)C(=O)c2cccc(N(C)C)c2O[C@@H]1CN(C)Cc1ccc(Oc2ccccc2)cc1	1	-3	-18
C[C@@H]1CN([C@@H](C)CO)C(=O)Cc2cc(NC(=O)Nc3cccc4ccccc34)ccc2O[C@H]1CN(C)Cc1ccccc1	1	·	·
Cc1ccc(S(=O)(=O)N(C)C[C@@H]2Oc3ccc(NC(=O)Nc4c(C)noc4C)cc3CC(=O)N([C@@H](C)CO)C[C@H]2C)cc1	0	·	·
C[C@@H]1CN([C@@H](C)CO)C(=O)c2cc(NC(=O)C3CC3)ccc2O[C@@H]1CN(C)S(=O)(=O)c1ccc(F)cc1	·	2	·
